Bioassay records from PubChem BioAssay.
Compounds with a hit are over-represented: about 1.9% of the library has one in this group of screens.
M4 PAM: positive allosteric modulators of human muscarinic M4 receptor; AID 624126; activation, % at 3 µM; CHO-K1 hM4/Gqi5, Fluo-8 calcium fluorescence, ACh EC20; 0% = ACh EC20, 100% = maximal ACh; hit rate 0.4% among 360,000;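 active = activation above its plate's cutoff, the mean activation of sample wells plus 3 SD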
M4 antag: CHRM4 antagonism in calcium assay; hit rate 0.73% among 360,000; P08173; AID 624125; CHO-hM4 cells, ACh EC80, Fluo-8 calcium fluorescence; inhibition, % at 3 µM;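 active = inhibition above its plate's cutoff, the mean inhibition of sample wells plus 3 SD, cut at about 27% in these data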;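 also: 0% = acetylcholine EC80 with DMSO and 100% = DMSO without agonist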
CHRM5 antagonist: CHRM5 antagonism in calcium assay | inhibition, % at 3 µM | CHO-hM5 cells, Fluo-8 calcium fluorescence, ACh EC80 | hit rate 0.59% among 360,000 | AID 624040 | P08912;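 active = inhibition above a per-plate cutoff, the mean of that plate's test compounds plus 3 SD, cut at about 27% in these data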;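 also: 0% = acetylcholine EC80 with DMSO and 100% = DMSO without agonist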
Target sequence (P08912 whole entry, looked up): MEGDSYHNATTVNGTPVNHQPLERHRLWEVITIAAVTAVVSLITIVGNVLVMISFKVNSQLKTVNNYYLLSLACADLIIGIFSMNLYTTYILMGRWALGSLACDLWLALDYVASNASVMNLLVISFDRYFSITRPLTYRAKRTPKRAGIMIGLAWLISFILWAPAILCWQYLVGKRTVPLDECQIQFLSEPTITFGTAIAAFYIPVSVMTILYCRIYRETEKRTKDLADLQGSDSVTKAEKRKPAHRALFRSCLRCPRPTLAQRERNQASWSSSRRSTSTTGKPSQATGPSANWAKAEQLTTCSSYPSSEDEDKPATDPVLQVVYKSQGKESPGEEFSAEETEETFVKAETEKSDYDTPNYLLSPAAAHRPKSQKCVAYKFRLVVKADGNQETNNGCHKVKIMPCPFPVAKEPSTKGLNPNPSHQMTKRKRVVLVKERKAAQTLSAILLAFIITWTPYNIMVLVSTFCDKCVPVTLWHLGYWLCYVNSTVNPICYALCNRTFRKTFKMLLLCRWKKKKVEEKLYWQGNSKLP
M5 ag: agonists of human muscarinic M5 receptor (CHRM5); activation, % at 3 µM; CHO-K1 hM5 cells, Fluo-8 calcium fluorescence; 0% DMSO wells, 100% maximal acetylcholine response; hit rate 0.19% among 360,000; P08912;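 active = activation above the run's mean over test compounds plus 3 SD, cut at about 23% in these data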;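 also: signal is peak over basal fluorescence ratio across the kinetic read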
M4 ag: CHRM4 agonism in calcium assay; hit rate 0.14% among 360,000; AID 624127; activation, % at 3 µM; P08173; CHO-K1 hM4/Gqi5, Fluo-8 calcium fluorescence; vehicle 0%, full acetylcholine response 100%;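 active = activation above the run mean over all test wells plus 3 SD, cut at about 32% in these data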;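 also: peak over basal fluorescence ratio per well then scaled between controls; 0% = DMSO wells and 100% = acetylcholine at EC100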
M5 PAM: potentiates acetylcholine response at human M5 receptor; P08912; CHO-K1 hM5, Fluo-8 calcium, ACh EC20 PAM; 0% = ACh EC20, 100% = ACh EC100; activation, % at 3 µM; hit rate 0.3% among 360,000; AID 624038;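 active = activation above the run cutoff, the mean activation of all test compounds plus 3 SD, cut at about 18% in these data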
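Assay system: CHO-K1 hM5 cells / Incubation: Fluo-8 loading 80 min at 37 °C plus 30 min room temperature / Technique: Fluo-8 calcium dye fluorescence, kinetic read / Repeats: single replicate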
Starred values were filed as active, the others as inactive.

SMILES	M4 PAM	M4 antag	CHRM5 antagonist	M5 ag	M4 ag	M5 PAM
CCn1c(SCC(=O)N2CCCC2)nc2c(c1=O)SC(C)C2 (stereo not drawn)	-16	84*	4	0	-1	-14
C=C1CC(Cn2cc(Br)c(=O)[nH]c2=O)(c2ccc(-c3ccccc3)cc2)OC1=O (stereo not drawn)	-7	46*	4	-3	6	-22
N#C/C(=C\c1ccco1)C(=O)NCc1ccccc1	-3	-7	-9	0	0	7
O=c1[nH]c(-c2ccccc2)nc(CN2CCCCC2)c1O	21*	-15	-2	0	1	0
COC(=O)CSc1nnc([C@H](Cc2ccccc2)NC(=O)OC(C)(C)C)o1	-6	-10	3	-3	3	-2
CN(C(=O)COC(=O)/C=C/c1ccc(C(F)(F)F)cc1)c1c(N)n(Cc2ccccc2)c(=O)[nH]c1=O	4	1	-5	-1	0	4
CCCCCCCCCCOC(=O)Cn1c(COc2ccccc2)[n+](C)c2ccccc21	-19	38*	33*	-1	2	-16
COc1cc(NC(=O)c2c(F)c(F)c(F)c(F)c2F)c(OC)cc1Cl	-20	36*	2	-8	-3	-9
O=C1NC[C@@H](CCCCN2C[C@H](Cc3ccc(O)cc3)N(CC3CCCCC3)C(=O)C2=O)N(Cc2ccccc2)C1=O	5	-11	0	7	37*	-3
CCOC(=O)[C@@H]1[C@H]2COc3ccc(Br)cc3[C@@H]2N2C(=O)N(c3ccc(C(F)(F)F)cc3)C(=O)[C@@]12C	2	-8	-4	2	0	6
COC(=O)c1c(O)cc(C(C)(C)C)n(-c2ccc(F)cc2)c1=O	37*	-1	2	-2	-1	3
CCC(C)Sc1cccc(-c2nc3ccc(C)cn3c2NCc2ccccc2)c1 (stereo not drawn)	-8	47*	23	0	13	-26
COc1ccc(C(=O)c2sc3nc(-c4ccccc4)ccc3c2N)cc1	-13	15	34*	15	13	-17
COc1ccc(-c2cc(C3CCN(c4ccc(C(C)=O)cc4[N+](=O)[O-])CC3)[nH]n2)cc1	-10	6	3	0	6	-3
O=S(=O)(c1ccccc1F)N1CCN(CCc2ccccc2)CC1	-18	101*	-4	-3	-2	-4
Cc1cccc(N2CCN(C(=O)c3ccc(NS(=O)(=O)c4c(C)noc4C)cc3)CC2)c1C	-2	-6	7	-6	7	-10
Cc1nc2ccccc2nc(C)c1=NOCc1ccc(C#N)cc1	19*	-1	4	0	2	5
O=C(Nc1ccccc1O)c1ccc2c(c1)C(=O)N(c1ccccc1)C2=O	4	3	6	2	0	0
CC1(C(=O)NS(=O)(=O)c2ccccc2Cl)CCN1C(=O)CC1CCCC1 (stereo not drawn)	15*	-11	2	1	1	0
O=C(Nc1ccc(Br)cc1)c1ccc(F)c(S(=O)(=O)NCc2cccs2)c1	-10	24	38*	9	12	-18
O=C(C1CCN(c2ccc(N3CCOCC3)nn2)CC1)N1CCc2ccccc2C1	-17	46*	3	-1	1	1
O=C(NCCN1CCOCC1)c1ccc2c(c1)N(Cc1ccc(Cl)cc1)C(=O)CS2	-15	6	-1	-6	3	-5
COc1nc(C)ccc1-c1noc(-c2ccco2)n1	0	4	-5	-1	-2	1
COC(=O)c1ccc(CN2CCCC(CCC(=O)NCc3ccc(C)o3)C2)cc1 (stereo not drawn)	-20	59*	8	-11	0	1
O=C(Nc1ccc(Cl)cc1)c1csc(-c2ccccc2)n1	34*	-7	2	0	-2	4
SMILES	M4 PAM	M4 antag	CHRM5 antagonist	M5 ag	M4 ag	M5 PAM
Cc1ccc(NC(=O)NNC(=O)COc2ccc([N+](=O)[O-])cc2)cc1C	0	-4	-13	-3	1	1
COc1ccc(-c2ccc(C(=O)NCc3ccco3)c3occc23)c(C)c1	-4	9	4	-3	0	-4
CC(C)(C)OC(=O)NCCCCCc1cn([C@@H](CO)C(=O)NCCCCCCCCCCC(=O)N2CCN(C(=O)OC(C)(C)C)CC2)nn1	-17	69*	38*	1	34*	-40
CN(C)S(=O)(=O)c1cccc(C(=O)OCC(=O)c2c(N)n(C)c(=O)n(C)c2=O)c1	2	-8	6	-1	4	-2
CCS(=O)(=O)N1CCC(NC(C)=O)(c2ccccc2)CC1	-2	9	2	-2	0	-4
O=C(Nc1nc(-c2ccccc2)cs1)c1ccccc1NS(=O)(=O)c1ccc(F)cc1	-14	31*	42*	8	16	-20
Cc1c(CCOC(=O)c2cc([N+](=O)[O-])cc([N+](=O)[O-])c2)sc[n+]1CC(=O)c1ccc(Br)cc1	-17	29*	2	-11	0	0
O=C(CCc1ccco1)CCc1ccco1	-2	6	11	2	0	12
COc1ccc2oc(C(=O)Nc3ccc(N4CCOCC4)cc3)c(C)c2c1	2	-11	7	-2	13	4
CCCCCNC(=O)C(CCc1ccccc1)n1c(=O)c(-c2cc3ccccc3[nH]2)nc2ccccc21 (stereo not drawn)	2	-8	-1	2	1	-1
O=C(Cc1ccccc1Cl)c1ccccc1	27*	-15	-2	-2	1	9
O=C(/C=C/c1ccco1)N1CCC(Cc2ccccc2)CC1	9	0	3	-5	0	1
CC1CCCN(S(=O)(=O)c2ccc(NC(=O)C3CC(=O)N(c4ccccc4)C3)cc2)C1 (stereo not drawn)	-1	-4	6	2	8	9
COC(=O)c1ccc(OCCN2C3=NCCN3c3ccccc32)cc1	-21	40*	-5	-8	1	-3
CC1(c2ccc(F)cc2)OC(=O)c2c1ccc1ccccc21 (stereo not drawn)	-6	-2	1	-2	0	-4
COc1ccccc1NC(=O)COC(=O)c1cc([N+](=O)[O-])ccc1N1CCCC1	-10	4	7	0	7	-12
O=C(CCc1c[nH]c2ccccc12)NCCc1ccc(Cl)cc1	8	-1	-6	1	3	5
COc1ccc(/C(O)=C2\C(=O)C(=O)N(c3cc(C)on3)C2c2ccc(OC)c(OC)c2)cc1OC (stereo not drawn)	1	2	2	-3	0	0
